The values below come from ChEMBL document CHEMBL4041521, “3-Aroylindoles display antitumor activity in vitro and in vivo: Effects of N1-substituents on biological activity” (Eur J Med Chem, 2017).

Data set [1] concerns Mus musculus. Briefly: Toxicity in human RPMI8226 cells xenografted in athymic nude mouse assessed as body weight loss at 50 to 100 mg/kg, ip qd measured daily during first week followed by twice per week. The format is organism-based. Particulars: in vivo. In short, it runs like this: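 RPMI-8226 xenograft nude mice (male, 5–6 wk) dosed i.p. daily in 5% DMSO + 5% Cremophor in D5W. Body weight measured daily for the first week, then twice weekly.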

The species entered for data set [2] is Homo sapiens. Put plainly: Inhibition of HDAC in human PC3 cells assessed as increase in alpha-tubulin acetylation by Western blot analysis. The data set is classed as cell-based. In short, it runs like this:
(§1)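 PC3 prostate cancer cells treated, then lysed in 20 mM Tris-HCl pH 7.5 with 150 mM NaCl, EDTA/EGTA, phosphatase and protease inhibitors, 0.1% Triton X-100. Lysates spun 13,000 rpm for 30 min, then immunoblotted for acetylated α-tubulin and acetylated histone H3.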

The species named for the next data set is Sus scrofa. Briefly: Inhibition of purified porcine tubulin polymerization measured every 1 min for 30 mins.
For data set [3], the species on record is Homo sapiens. Put plainly: Inhibition of HDAC in human PC3 cells assessed as increase in histone-H3 acetylation by Western blot analysis. The data set is classed as cell-based. In short, it runs like this: as §1
A general note: Immunoblotting shows a protein as a band on a membrane.

The next data set concerns the target Histone deacetylase 4 (Homo sapiens, UniProt P56524). Put plainly: Inhibition of recombinant human HDAC4 using fluorogenic substrate by fluorescence assay.
The test system of data set [4] is RPMI-8226. Put plainly: Antitumor activity against human RPMI8226 cells xenografted in athymic nude mouse assessed as tumor growth inhibition at 100 mg/kg, ip qd measured twice per week relative to control. The format is functional. The following applies: RPMI-8226, ip, read-out: TGI. In short, it runs like this:
(§2)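 Male athymic nude mice (5–6 wk) implanted s.c. with 1 × 10⁷ RPMI-8226 myeloma cells; randomized by tumor size at ~150–350 mm³. Daily i.p. injection, vehicle 5% DMSO + 5% Cremophor in D5W. Tumor volume by calipers twice weekly as (length × width²)/2; %TGI derived from treated vs control volume ratios at time t and time 0.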

Data set [5] relates to PC-3. Put plainly: Antiproliferative activity against human PC3 cells measured after 48 hrs by sulforhodamine-B assay. The format is functional, cell-based. The following applies: PC-3, 48 h.
The target of the next data set is Histone deacetylase 3 (Homo sapiens, UniProt O15379). Put plainly: Inhibition of recombinant human HDAC3 using fluorogenic substrate by fluorescence assay.
The subject of data set [6] is Mus musculus. Briefly: Toxicity in human PC3 cells xenografted in athymic nude mouse assessed as body weight loss at 100 to 200 mg/kg, po qd administered daily measured daily during first week followed by twice per week. The data set is classed as organism-based. The following applies: in vivo. In short, it runs like this:
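PC3 xenograft nude mice (male, 5–6 wk) given daily oral drug in 5% DMSO + 5% Cremophor in D5W. Body weight recorded daily in week one, then twice weekly, compared with vehicle group.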
For orientation: Xenograft models place foreign cells or tissue in a host animal.

The next data set deals with Histone deacetylase 2 (Homo sapiens, UniProt Q92769). Put plainly: Inhibition of recombinant human HDAC2 using fluorogenic substrate by fluorescence assay.
The next data set has as its system A549. Put plainly: Antiproliferative activity against human A549 cells measured after 48 hrs by sulforhodamine-B assay. The format is functional, cell-based. The following applies: A549, 48 h.
Data set [7] deals with RPMI-8226. Put plainly: Antitumor activity against human RPMI8226 cells xenografted in athymic nude mouse assessed as tumor growth inhibition at 50 mg/kg, ip qd measured twice per week relative to control. The data set is classed as functional. The following applies: RPMI-8226, ip, read-out: TGI. The method, boiled down:
as §2

The test system of data set [8] is RPMI-8226. Briefly: Antitumor activity against human RPMI8226 cells xenografted in ip dosed athymic nude mouse assessed as tumor growth inhibition administered once daily measured twice per week. The data set is classed as functional, organism-based. In short, it runs like this: as §2
For data set [9], the system named is PC-3. Briefly: Antitumor activity against human PC3 cells xenografted in athymic nude mouse assessed as tumor growth inhibition at 200 mg/kg, po qd administered daily measured twice per week relative to control. The data set is classed as functional. Particulars: PC-3, po, read-out: TGI. The method, boiled down:
(§3)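 Male athymic nude mice (5–6 wk) given 1 × 10⁷ PC3 cells s.c.; randomized by tumor size at ~150–350 mm³. Oral dosing daily, vehicle 5% DMSO + 5% Cremophor in D5W. Caliper volumes twice weekly, (length × width²)/2; %TGI = {1-[(Tt/T0)/(Ct/C0)]/1-[C0/Ct]}*100 against vehicle controls.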

A further data set addresses Histone deacetylase 5 (Homo sapiens, UniProt Q9UQL6). Put plainly: Inhibition of recombinant human HDAC5 using fluorogenic substrate by fluorescence assay.
Data set [10] relates to PC-3. Briefly: Antitumor activity against human PC3 cells xenografted in athymic nude mouse assessed as tumor growth inhibition at 100 mg/kg, po qd administered daily measured twice per week relative to control. The following applies: PC-3, po, read-out: TGI. The format is functional. The method, boiled down: as §3
A further data set concerns the target T1, Histone deacetylase 7 (Homo sapiens, UniProt Q8WUI4).
T1 sequence (Q8WUI4 whole entry): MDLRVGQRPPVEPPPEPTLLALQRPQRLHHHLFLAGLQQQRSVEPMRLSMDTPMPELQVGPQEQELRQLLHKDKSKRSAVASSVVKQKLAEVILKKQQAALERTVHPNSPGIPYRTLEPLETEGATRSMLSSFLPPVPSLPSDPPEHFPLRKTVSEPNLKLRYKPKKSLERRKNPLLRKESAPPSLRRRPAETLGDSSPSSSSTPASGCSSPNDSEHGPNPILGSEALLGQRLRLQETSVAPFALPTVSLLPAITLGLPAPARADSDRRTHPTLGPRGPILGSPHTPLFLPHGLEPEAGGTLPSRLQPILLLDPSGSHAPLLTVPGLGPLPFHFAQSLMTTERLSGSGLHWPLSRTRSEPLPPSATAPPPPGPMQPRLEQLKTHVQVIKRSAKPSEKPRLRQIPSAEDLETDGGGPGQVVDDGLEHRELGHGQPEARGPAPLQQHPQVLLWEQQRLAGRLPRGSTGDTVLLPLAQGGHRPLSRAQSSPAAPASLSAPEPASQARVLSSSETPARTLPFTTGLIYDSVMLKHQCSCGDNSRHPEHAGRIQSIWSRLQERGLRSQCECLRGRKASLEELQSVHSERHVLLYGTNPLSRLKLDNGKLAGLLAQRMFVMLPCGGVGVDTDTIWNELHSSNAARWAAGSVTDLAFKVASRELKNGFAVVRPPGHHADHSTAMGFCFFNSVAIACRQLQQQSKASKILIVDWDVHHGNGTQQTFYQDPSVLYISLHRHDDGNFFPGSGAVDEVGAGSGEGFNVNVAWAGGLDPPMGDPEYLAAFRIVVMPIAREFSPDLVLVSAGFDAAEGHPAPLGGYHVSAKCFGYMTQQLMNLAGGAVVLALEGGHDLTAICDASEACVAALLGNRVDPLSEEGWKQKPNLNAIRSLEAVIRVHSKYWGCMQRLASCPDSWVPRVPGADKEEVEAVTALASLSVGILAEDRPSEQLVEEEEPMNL
Put plainly: Inhibition of recombinant human HDAC7 using fluorogenic substrate by fluorescence assay.

The species entered for data set [11] is Homo sapiens. Briefly: Inhibition of HDAC in human PC3 cells assessed as increase in alpha-tubulin acetylation at 0.01 to 10 uM by Western blot analysis. The data set is classed as cell-based. In short, it runs like this: as §1

In general, IC50 refers to the concentration that inhibits the measured activity by half.

Active and inactive are the calls of the source. No cut-off for these calls is given here.

Chain of Histone deacetylase 5 (Q9UQL6 whole entry): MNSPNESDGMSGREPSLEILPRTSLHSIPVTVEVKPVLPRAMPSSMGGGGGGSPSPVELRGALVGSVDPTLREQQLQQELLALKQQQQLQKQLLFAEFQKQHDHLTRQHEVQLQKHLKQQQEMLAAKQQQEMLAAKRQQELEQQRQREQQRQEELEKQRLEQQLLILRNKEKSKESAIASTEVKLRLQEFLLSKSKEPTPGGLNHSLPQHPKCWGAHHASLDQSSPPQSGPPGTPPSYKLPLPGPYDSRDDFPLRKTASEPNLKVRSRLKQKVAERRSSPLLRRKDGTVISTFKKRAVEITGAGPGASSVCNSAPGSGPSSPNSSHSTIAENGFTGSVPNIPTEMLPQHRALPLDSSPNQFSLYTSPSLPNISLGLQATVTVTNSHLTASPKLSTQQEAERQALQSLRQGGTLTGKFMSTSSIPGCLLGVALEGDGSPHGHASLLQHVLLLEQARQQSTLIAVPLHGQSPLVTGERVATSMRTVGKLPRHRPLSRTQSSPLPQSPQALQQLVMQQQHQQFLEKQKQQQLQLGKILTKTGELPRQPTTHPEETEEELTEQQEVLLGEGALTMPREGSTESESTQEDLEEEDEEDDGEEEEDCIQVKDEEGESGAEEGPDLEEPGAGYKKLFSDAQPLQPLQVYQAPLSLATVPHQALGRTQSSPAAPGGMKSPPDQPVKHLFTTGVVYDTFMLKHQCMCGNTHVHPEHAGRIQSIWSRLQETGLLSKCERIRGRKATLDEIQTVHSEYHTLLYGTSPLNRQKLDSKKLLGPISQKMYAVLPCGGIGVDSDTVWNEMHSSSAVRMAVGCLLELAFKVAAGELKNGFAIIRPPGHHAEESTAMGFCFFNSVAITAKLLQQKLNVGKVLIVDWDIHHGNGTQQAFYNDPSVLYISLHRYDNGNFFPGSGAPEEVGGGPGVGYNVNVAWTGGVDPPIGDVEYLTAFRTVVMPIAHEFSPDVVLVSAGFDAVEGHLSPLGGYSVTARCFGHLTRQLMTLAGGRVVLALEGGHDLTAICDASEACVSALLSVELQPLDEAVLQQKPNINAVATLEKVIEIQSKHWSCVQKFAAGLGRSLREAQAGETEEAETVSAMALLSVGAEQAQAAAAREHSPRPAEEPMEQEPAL
Chain of Histone deacetylase 3 (O15379 whole entry): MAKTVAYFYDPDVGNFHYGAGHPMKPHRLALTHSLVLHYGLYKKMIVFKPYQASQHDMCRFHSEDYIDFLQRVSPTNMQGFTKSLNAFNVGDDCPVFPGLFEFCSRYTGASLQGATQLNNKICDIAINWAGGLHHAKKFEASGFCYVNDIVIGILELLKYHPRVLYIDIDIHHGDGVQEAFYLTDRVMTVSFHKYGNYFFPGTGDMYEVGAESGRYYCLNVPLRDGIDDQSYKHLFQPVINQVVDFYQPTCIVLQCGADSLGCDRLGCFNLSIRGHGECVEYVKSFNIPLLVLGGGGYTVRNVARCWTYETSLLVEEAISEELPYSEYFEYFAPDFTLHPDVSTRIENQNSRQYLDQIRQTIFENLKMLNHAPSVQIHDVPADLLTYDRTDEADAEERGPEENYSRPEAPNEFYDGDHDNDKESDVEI
Chain of Histone deacetylase 2 (Q92769 whole entry): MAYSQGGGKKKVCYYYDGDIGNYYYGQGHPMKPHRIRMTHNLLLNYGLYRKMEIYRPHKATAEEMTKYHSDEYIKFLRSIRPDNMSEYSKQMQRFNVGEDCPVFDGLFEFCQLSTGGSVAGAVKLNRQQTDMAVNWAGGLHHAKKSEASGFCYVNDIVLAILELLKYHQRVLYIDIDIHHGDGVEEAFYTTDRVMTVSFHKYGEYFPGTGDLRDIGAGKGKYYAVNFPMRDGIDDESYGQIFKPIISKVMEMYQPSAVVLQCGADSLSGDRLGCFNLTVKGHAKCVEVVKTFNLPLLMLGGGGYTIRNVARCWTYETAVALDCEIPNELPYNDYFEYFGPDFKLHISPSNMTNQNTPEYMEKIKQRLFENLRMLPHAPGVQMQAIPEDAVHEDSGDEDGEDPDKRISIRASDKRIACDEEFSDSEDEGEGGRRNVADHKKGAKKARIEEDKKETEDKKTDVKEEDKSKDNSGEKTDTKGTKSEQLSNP
Chain of Histone deacetylase 4 (P56524 whole entry): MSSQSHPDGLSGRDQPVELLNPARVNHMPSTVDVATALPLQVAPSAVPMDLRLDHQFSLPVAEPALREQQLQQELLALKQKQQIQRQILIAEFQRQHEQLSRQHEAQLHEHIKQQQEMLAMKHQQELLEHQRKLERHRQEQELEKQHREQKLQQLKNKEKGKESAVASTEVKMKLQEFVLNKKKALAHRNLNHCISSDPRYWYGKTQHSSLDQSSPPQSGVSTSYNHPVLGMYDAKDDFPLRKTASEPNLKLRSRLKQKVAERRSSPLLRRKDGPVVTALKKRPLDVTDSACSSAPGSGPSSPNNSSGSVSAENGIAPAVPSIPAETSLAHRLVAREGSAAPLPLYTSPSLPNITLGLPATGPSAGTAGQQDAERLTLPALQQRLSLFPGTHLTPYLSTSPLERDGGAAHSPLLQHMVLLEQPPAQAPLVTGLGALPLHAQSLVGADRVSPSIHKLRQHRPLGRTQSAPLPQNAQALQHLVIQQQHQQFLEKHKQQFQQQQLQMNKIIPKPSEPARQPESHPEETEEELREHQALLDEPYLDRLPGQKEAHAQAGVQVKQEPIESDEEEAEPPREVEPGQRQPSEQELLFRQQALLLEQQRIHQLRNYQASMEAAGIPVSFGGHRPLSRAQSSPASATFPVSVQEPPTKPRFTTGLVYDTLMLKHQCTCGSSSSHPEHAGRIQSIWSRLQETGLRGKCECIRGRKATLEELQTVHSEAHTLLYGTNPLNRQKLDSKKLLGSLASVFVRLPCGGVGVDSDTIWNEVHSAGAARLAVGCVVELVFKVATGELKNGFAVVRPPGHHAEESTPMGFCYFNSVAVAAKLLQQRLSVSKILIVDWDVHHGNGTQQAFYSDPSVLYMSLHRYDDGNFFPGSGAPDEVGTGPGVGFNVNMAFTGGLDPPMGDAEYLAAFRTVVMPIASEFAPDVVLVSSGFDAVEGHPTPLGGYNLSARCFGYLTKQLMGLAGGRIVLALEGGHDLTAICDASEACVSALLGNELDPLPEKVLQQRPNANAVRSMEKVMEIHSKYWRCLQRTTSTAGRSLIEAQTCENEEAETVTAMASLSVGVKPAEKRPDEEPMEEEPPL

As for `COc1ccc2c(C(=O)c3cc(OC)c(OC)c(OC)c3)cn(Cc3ccc(C(=O)NO)cc3)c2c1`, the Activity entry in the data set with Mus musculus [1] and with Mus musculus [6] was “Non-Toxic” each time. Further, the alpha-tubulin acetylation increase entry in the data set listed under Homo sapiens [2] is “Dose-dependent effect”. The inhibition result in the data set listed under Sus scrofa and in the data set filed under Homo sapiens [3] was “Dose-dependent effect” throughout. Further, the IC50 at Histone deacetylase 4 (read-out: IC50) is 1980 nM; with PC-3 [5], 179 nM; on Histone deacetylase 3 (read-out: IC50), 6530 nM; on Histone deacetylase 2 it was 1410 nM; in the data set with A549, 206 nM; on Histone deacetylase 5, 1030 nM. The inhibition in vivo at 100 mg/kg amounted to 58.2% in the data set with RPMI-8226 [4] and 24.8% in the data set on PC-3 [10]. Further, in the data set with RPMI-8226 [7], the inhibition in vivo at 50 mg/kg amounted to 35.8%. Further, the TGI entry in the data set on RPMI-8226 [8] was “Dose-dependent effect”. The inhibition in vivo at 200 mg/kg in the data set on PC-3 [9] turned out to be 68.5%.

`COc1ccc2c(C(=O)c3cc(OC)c(OC)c(OC)c3)cn(S(=O)(=O)c3cccc(/C=C/C(=O)NO)c3)c2c1`: the IC50 result on Histone deacetylase 7 was “Not Active”; on Histone deacetylase 4, “Not Active”; with PC-3 [5], 33.1 nM; at Histone deacetylase 3, “Not Active”; on Histone deacetylase 2, 3220 nM; in the data set with A549 it was 72.5 nM. Also, on Histone deacetylase 5, the IC50 is 356000 nM. Moreover, the inhibition entry in the data set filed under Homo sapiens [11] is “Active”.
